The source of these data is ChEMBL document CHEMBL4145490, “((S)-3-Mercapto-2-methylpropanamido)acetic acid derivatives as metallo-β-lactamase inhibitors: Synthesis, kinetic and crystallographic studies” (Eur J Med Chem, 2018).

Data set [1] is described as follows: Inhibition of bacterial NDM1 (1 to 270 residues) expressed in Escherichia coli Transetta (DE3) cells using FC-5 as substrate by fluorescence assay. The arrangement: species or system Bacteria.
The nature of data set [2]: Inhibition of bacterial VIM2 (27 to 266 residues) expressed in Escherichia coli Transetta (DE3) cells using FC-5 as substrate by fluorescence assay. The arrangement: species or system Bacteria.
Data set [3] is described as follows: Inhibition of N-terminal his-tagged bacterial NDM1 expressed in Escherichia coli BL21(DE3) pLyS cells. Details: species or system Bacteria.
Data set [4] is described as follows: Inhibition of N-terminal his-tagged bacterial VIM2 (27 to 266 residues) expressed in Escherichia coli BL21(DE3) pLyS cells. The arrangement: species or system Bacteria.
Data set [5] can be described thus: Inhibition of bacterial VIM2 (27 to 266 residues) expressed in Escherichia coli Transetta (DE3) cells using FC-5 as substrate in presence of 100 uM Zn2+ by fluorescence assay. Details: species or system Bacteria. In outline:
(§1)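 VIM-2 inhibition determined as dose-inhibition curves, with the assay run at added Zn(II) of 0, 1 or 100 µM.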

Data set [6] has as its target Metallo-beta-lactamase (Escherichia coli) (UniProt Q5U7L7). Briefly: Inhibition of Escherichia coli VIM2 expressed in Escherichia coli DH5alpha assessed as potentiation of meropenem induced antibacterial activity by measuring fold reduction of meropenem MIC after 16 to 20 hrs by CLSI broth microdilution method relative to control. In outline:
(§2)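 MICs of meropenem against E. coli DH5α carrying a VIM-2-encoding plasmid, and against a control E. coli strain, with meropenem alone or combined with inhibitor at fixed 100, 200 or 500 µM. Fold change is the MIC shift relative to meropenem alone.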
For orientation: Broth dilution looks for growth in wells or tubes with falling amounts of substance.

Data set [7] is filed under the species Danio rerio. Description: Toxicity in FLK-1 promoter EGFP transgenic zebrafish embryos assessed as effect on morphology at 20 uM incubated for 4 to 96 hrs post fertilization by fluorescence microscopic analysis. Type of data set: organism-based. The conditions noted are these: in vivo.
Data set [8] relates to Escherichia coli. Briefly: Potentiation of meropenem induced antibacterial activity against Escherichia coli DH5alpha by measuring meropenem MIC at 200 uM after 16 to 20 hrs by CLSI broth microdilution method (reference value: <0.25 microg/ml). The data set is classed as functional. As to conditions: DH5[alpha]. In outline:
as §2

The test system of data set [9] is Escherichia coli. Description: Growth inhibition of Escherichia coli DH5alpha after 16 to 20 hrs by CLSI broth microdilution method. Type of data set: organism-based, DH5[alpha]. The conditions noted are these: in vivo. In outline:
as §2

Data set [10] is filed under the species Danio rerio. Description: Toxicity in FLK-1 promoter EGFP transgenic zebrafish embryos assessed as limited mobility at 20 uM incubated for 4 to 96 hrs post fertilization by fluorescence microscopic analysis. The data set is classed as organism-based. As to conditions: in vivo.
A further data set concerns HEK-293T. Description: Cytotoxicity against HEK293T cells assessed as reduction in cell viability at 50 uM after 72 hrs by MTT assay relative to control. Type of data set: cell-based. As to conditions: human. Background: Tetrazolium dyes change colour on reduction, which living cells bring about.
Data set [11] concerns Bacteria. Briefly: Reversible inhibition of bacterial VIM2 (27 to 266 residues) expressed in Escherichia coli Transetta (DE3) cells at 0.14 uM using FC-5 as substrate up to 500 secs by jump dilution assay. In outline:
(§3)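 Jump-dilution reversibility test. VIM-2 at 100-fold its activity-assay concentration was preincubated with inhibitor for 30 min at room temperature, then rapidly diluted 100-fold, and enzyme activity was followed.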

Data set [12] concerns the target Metallo-beta-lactamase (Escherichia coli) (UniProt Q5U7L7). Description: Inhibition of Escherichia coli VIM2 expressed in Escherichia coli DH5alpha assessed as potentiation of meropenem induced antibacterial activity by measuring meropenem MIC at 200 uM after 16 to 20 hrs by CLSI broth microdilution method (reference value: 16 microg/ml). In outline:
as §2

The species named for data set [13] is Danio rerio. Briefly: Toxicity in FLK-1 promoter EGFP transgenic zebrafish embryos assessed as death at 20 uM incubated for 4 to 96 hrs post fertilization by fluorescence microscopic analysis. The data set is classed as organism-based. The conditions noted are these: in vivo.
The test system of data set [14] is Escherichia coli. Briefly: Growth inhibition of Escherichia coli DH5alpha expressing Escherichia coli VIM2 after 16 to 20 hrs by CLSI broth microdilution method. The data set is classed as organism-based, DH5[alpha]. The conditions noted are these: in vivo. A digest of the protocol:
as §2

Data set [15] is filed under the species Danio rerio. Briefly: Toxicity in FLK-1 promoter EGFP transgenic zebrafish embryos assessed as effect on angiogenesis at 20 uM incubated for 4 to 96 hrs post fertilization by fluorescence microscopic analysis. Type of data set: organism-based. As to conditions: in vivo.
In data set [16] the target is Metallo-beta-lactamase (Escherichia coli) (UniProt Q5U7L7). Description: Inhibition of Escherichia coli VIM2 expressed in Escherichia coli DH5alpha assessed as potentiation of meropenem induced antibacterial activity by measuring meropenem MIC at 500 uM after 16 to 20 hrs by CLSI broth microdilution method (reference value: 16 microg/ml). In outline: as §2
For data set [17], the system named is Escherichia coli. Description: Potentiation of meropenem induced antibacterial activity against Escherichia coli DH5alpha by measuring meropenem MIC at 100 uM after 16 to 20 hrs by CLSI broth microdilution method (reference value: <0.25 microg/ml). The data set is classed as functional. As to conditions: DH5[alpha]. A digest of the protocol:
as §2

The subject of data set [18] is Escherichia coli. Briefly: Potentiation of meropenem induced antibacterial activity against Escherichia coli DH5alpha by measuring meropenem MIC at 500 uM after 16 to 20 hrs by CLSI broth microdilution method (reference value: <0.25 microg/ml). Type of data set: functional. As to conditions: DH5[alpha]. In outline: as §2
A short description of data set [19]: Inhibition of bacterial VIM2 (27 to 266 residues) expressed in Escherichia coli Transetta (DE3) cells using FC-5 as substrate in presence of 1 uM Zn2+ by fluorescence assay. Details: species or system Bacteria. In outline: as §1
Data set [20] concerns the target Metallo-beta-lactamase (Escherichia coli) (UniProt Q5U7L7). Briefly: Inhibition of Escherichia coli VIM2 expressed in Escherichia coli DH5alpha assessed as potentiation of meropenem induced antibacterial activity by measuring meropenem MIC at 100 uM after 16 to 20 hrs by CLSI broth microdilution method (reference value: 16 microg/ml). In outline: as §2
Data set [21] deals with Bacteria. Description: Reversible inhibition of bacterial VIM2 (27 to 266 residues) expressed in Escherichia coli Transetta (DE3) cells at 0.77 uM using FC-5 as substrate up to 500 secs by jump dilution assay. In outline: as §3
For data set [22], the system named is Bacteria. Briefly: Reversible inhibition of bacterial VIM2 (27 to 266 residues) expressed in Escherichia coli Transetta (DE3) cells at 7.5 uM using FC-5 as substrate up to 500 secs by jump dilution assay. In outline:
as §3

Active and inactive are the calls of the source. No cut-off for these calls is given here. Where only a bound is given, the exact number is not on record here.

The IC50 is the concentration that gives 50% inhibition. For orientation: pIC50 means the IC50 on a negative log10 scale, so that one unit is a factor of ten. Read a high pIC50 as a low IC50.

On to `C[C@H](CS)C(=O)N[C@@H](Cc1ccccc1)C(=O)O`, for which, in [1], the half-maximal inhibitory concentration (IC50) was found to be 233 µM and the pIC50 stood at 3.63. In addition, in [2], the IC50 worked out at 2.85 µM and the negative-log IC50 (pIC50) is on record as 5.55.
For `C[C@H](CS)C(=O)N[C@H](Cc1c[nH]c2ccccc12)C(=O)O`, in data set [3], the IC50 is 64.8 µM and the pIC50 came out at 4.19. In data set [4], this compound returned an IC50 of 0.05 µM and a pIC50 of 7.26.
For the compound `C[C@H](CS)C(=O)N[C@@H](C(=O)O)c1ccc(O)cc1`, the IC50 in data set [5] was 0.0123 µM; in data set [1] it was 3.57 µM; in [2], 0.00957 to 0.0137 µM; in data set [19], 0.0148 µM. For the same compound, the fold change (FC) in data set [6] lay within 2 to 4. Also, the Activity entry is “Non-Toxic” in the data set filed under Danio rerio [7]; “Non-Toxic” in the data set filed under Danio rerio [10]; 8% in the data set on HEK-293T; “Non-Toxic” in the data set listed under Danio rerio [13]; “Non-Toxic” in the data set filed under Danio rerio [15]. The MIC with Escherichia coli [8] is below 0.25 µg/mL; in the data set with Escherichia coli [9] it was above 128 µg/mL; in data set [12], 8 µg/mL; in the data set with Escherichia coli [14], above 128 µg/mL; in [16], 4 µg/mL; with Escherichia coli [17], below 0.25 µg/mL. Moreover, the MIC was below 0.25 µg/mL in the data set with Escherichia coli [18] and 8 µg/mL in [20]. Besides, the inhibition result in the data set on Bacteria [11] was “inactive”. The pIC50 in data set [1] is 5.45; in data set [2] it was 7.86.
Turning to `C[C@H](CS)C(=O)N[C@H](Cc1ccccc1)C(=O)O`, in data set [1], it took 7 µM to reach half-maximal inhibition (IC50) and the pIC50 is listed as 5.16. In data set [2], the midpoint of inhibition, the IC50, lay at 0.121 µM and the pIC50 came to 6.92.
As for `C[C@H](CS)C(=O)N[C@H](C(=O)O)c1ccc(O)cc1`, the IC50 in data set [5] came to 0.066 µM; in [1], 24 µM; in data set [2], 0.077 µM; in data set [19], 0.0729 µM. Further, the fold change (FC) in data set [6] was in the range of 2 to 4. For the same compound, the Activity entry in the data set listed under Danio rerio [7], in the data set listed under Danio rerio [10], in the data set on HEK-293T, in the data set filed under Danio rerio [13] and in the data set filed under Danio rerio [15] was “Non-Toxic” in each case. In addition, the MIC with Escherichia coli [8] was below 0.25 µg/mL; in the data set with Escherichia coli [9], above 128 µg/mL; in data set [12], 16 µg/mL; in the data set on Escherichia coli [14], above 128 µg/mL; in data set [16], 8 µg/mL; with Escherichia coli [17], below 0.25 µg/mL. Besides, the MIC in the data set with Escherichia coli [18] is below 0.25 µg/mL; in data set [20], 16 µg/mL. For the same compound, the inhibition result with Bacteria [21] was “inactive”. For the same compound, the pIC50 was found to be 4.62 in data set [1] and 7.11 in data set [2].
With `C[C@H](CS)C(=O)N[C@H](Cc1ccc(O)cc1)C(=O)O`, in data set [1], the IC50 came to 73.1 µM and the pIC50 worked out at 4.14. In data set [2], this compound returned an IC50 of 0.276 µM and a pIC50 of 6.56.
For the compound `C[C@H](CS)C(=O)N[C@H](C(=O)O)c1ccccc1`, the IC50 in data set [1] was found to be 8.77 µM; in [2] it was 0.039 µM. Moreover, the pIC50 worked out at 5.06 in data set [1] and 7.41 in data set [2].
Regarding `C[C@H](CS)C(=O)N[C@H](C(=O)O)c1ccc(F)cc1`, in data set [1], half-maximal inhibition (IC50) was put at 11.7 µM and the pIC50 is on record as 4.93. In [2], this compound came in with an IC50 of 0.121 µM and a pIC50 of 6.92.
For the compound `C[C@H](CS)C(=O)N[C@@H](Cc1ccc(O)cc1)C(=O)O`, the IC50 amounted to 326 µM in [1] and 0.49 µM in data set [2]. Besides, the pIC50 in data set [1] is listed as 3.49; in data set [2] it was 6.31.
In data set [1], `C[C@H](CS)C(=O)N[C@@H](C(=O)O)c1ccc(F)cc1` came in with an IC50 of 5.59 µM and a pIC50 of 5.25. In data set [2], this compound gave an IC50 of 0.055 µM and a pIC50 of 7.26.
Turning to `C[C@H](CS)C(=O)N[C@@H](C(=O)O)c1ccccc1`, the IC50 in data set [1] was 20.5 µM; in [2], 0.057 µM. Besides, the pIC50 came out at 4.69 in [1] and 7.25 in [2].
Take `C[C@H](CS)C(=O)N1CCC[C@@H]1C(=O)O` [D-CAPTOPRIL]: in [4], the IC50 came out at 4.55 µM and the pIC50 is given as 5.34.
In the case of `C[C@H](CS)C(=O)N[C@@H](Cc1c[nH]c2ccccc12)C(=O)O`, the IC50 in data set [3] came out at 24.8 µM; in data set [4], 1.06 µM. For the same compound, the pIC50 in data set [3] was determined as 4.61; in data set [4], 5.97.
`C[C@H](CS)C(=O)N1CCC[C@H]1C(=O)O` [CAPTOPRIL]: in the data set on Bacteria [22], the inhibition result is “Active”.
